In ChEMBL document CHEMBL3593206, “SAR Studies of Exosite-Binding Substrate-Selective Inhibitors of A Disintegrin And Metalloprotease 17 (ADAM17) and Application as Selective in Vitro Probes” (J Med Chem, 2015) one finds IC50, inhibition and Activity data, which are given here for three molecules.

Calls of active or inactive are those of the source. The calls are words filed in the database; no cut-off is given here. Where only a bound is given, the exact number is not on record here.

The target of data set [1] is T1, Disintegrin and metalloproteinase domain-containing protein 17 (Homo sapiens, UniProt P78536). Nature of the data set: Inhibition of ADAM17 in human THP1 cells assessed as inhibition of LPS-stimulated TNFalpha cleavage after 1 hr by AlphaScreen assay. Format: cell-based, THP-1. In outline:
(§1)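 THP-1 cells grown in RPMI 1640 with 10% FBS and 0.05 mM 2-mercaptoethanol; 3000 cells per well. Compound given in 3% DMSO for 1 h, then LPS added (1 μg/mL final) and cells incubated overnight at 37 °C. TNFα detected by AlphaScreen using anti-TNFα acceptor beads and streptavidin donor beads, each step 1 h in the dark at RT.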
On the technique in general: Bead proximity is the source of the signal in Alpha formats.

Data set [2] addresses T2, Disintegrin and metalloproteinase domain-containing protein 10 (Homo sapiens) (UniProt O14672).
T2 sequence (whole entry): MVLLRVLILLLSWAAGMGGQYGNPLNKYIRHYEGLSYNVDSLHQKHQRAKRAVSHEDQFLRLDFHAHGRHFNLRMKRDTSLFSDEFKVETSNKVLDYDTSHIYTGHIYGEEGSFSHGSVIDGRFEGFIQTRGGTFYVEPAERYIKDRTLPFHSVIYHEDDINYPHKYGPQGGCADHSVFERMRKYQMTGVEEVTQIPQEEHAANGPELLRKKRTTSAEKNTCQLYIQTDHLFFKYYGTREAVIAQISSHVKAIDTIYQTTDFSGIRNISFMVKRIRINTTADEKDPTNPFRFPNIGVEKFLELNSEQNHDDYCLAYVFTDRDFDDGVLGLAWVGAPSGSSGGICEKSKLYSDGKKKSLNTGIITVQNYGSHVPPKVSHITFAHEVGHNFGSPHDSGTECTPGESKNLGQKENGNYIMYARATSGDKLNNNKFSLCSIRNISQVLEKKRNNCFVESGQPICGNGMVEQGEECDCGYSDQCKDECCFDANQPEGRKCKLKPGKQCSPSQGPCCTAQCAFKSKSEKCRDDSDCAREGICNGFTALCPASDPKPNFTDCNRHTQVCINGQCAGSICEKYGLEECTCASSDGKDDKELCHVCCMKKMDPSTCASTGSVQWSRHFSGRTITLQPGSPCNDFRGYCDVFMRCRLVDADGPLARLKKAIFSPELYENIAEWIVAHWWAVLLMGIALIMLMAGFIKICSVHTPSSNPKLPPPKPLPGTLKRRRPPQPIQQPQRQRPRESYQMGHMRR
Nature of the data set: Inhibition of ADAM10 (unknown origin) at 100 uM preincubated for 30 mins followed by substrate addition measured every 30 mins for 2 hrs by fluorescence assay relative to control. In outline:
(§2)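 Enzyme at 30 nM (3× solution) in 10 mM Hepes, 0.001% Brij-35, pH 7.5. Inhibitor series of 10 points, 1:3, from 300 μM, preincubated 30 min at RT. Glycosylated substrate added from a 30 μM 3× solution. Fluorescence (ex 360/em 460 nm) read every 30 min for 2 h. Inhibition taken from hydrolysis rates against substrate-only and substrate-plus-enzyme wells.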

Data set [3] concerns the target T3, Disintegrin and metalloproteinase domain-containing protein 10 (Homo sapiens, UniProt O14672).
T3 sequence (O14672 whole entry): T2 sequence (whole entry)
Nature of the data set: Inhibition of ADAM10 (unknown origin) preincubated for 30 mins followed by substrate addition measured every 30 mins for 2 hrs by fluorescence assay. In outline: as §2

The target in data set [4] is T1, Disintegrin and metalloproteinase domain-containing protein 17. Nature of the data set: Inhibition of ADAM17 in human HT1080 cells assessed as inhibition of PMA-stimulated PTK7 L622D mutant shedding at 25 to 100 uM after 16 hrs by Western blot analysis. Format: cell-based. As to conditions: HT-1080. In outline: (§3)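 PTK7 shedding tested at 25, 50 and 100 μM in PMA-stimulated cells. HT1080 fibrosarcoma cells carried the L622D PTK7 mutant uncleavable by MT1-MMP; SW480 colorectal cells expressed wild-type PTK7 endogenously. Soluble PTK7 was detected.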
On the technique in general: Immunoblotting shows a protein as a band on a membrane.

Data set [5] has as its target T4, 72 kDa type IV collagenase (Homo sapiens, UniProt P08253). Nature of the data set: Inhibition of MMP2 (unknown origin) using Mca-KLPGL-Dnp-AR as substrate preincubated for 30 mins followed by substrate addition measured after 1 hr by fluorescence assay. In outline: (§4)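 Inhibitor as 10-point 1:3 dilutions from 300 μM, 30 min at RT. Substrate added from a 30 μM 3× solution. Single fluorescence read (ex 324/em 393 nm) after 1 h at RT.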
Target sequence in this assay (P08253 whole entry): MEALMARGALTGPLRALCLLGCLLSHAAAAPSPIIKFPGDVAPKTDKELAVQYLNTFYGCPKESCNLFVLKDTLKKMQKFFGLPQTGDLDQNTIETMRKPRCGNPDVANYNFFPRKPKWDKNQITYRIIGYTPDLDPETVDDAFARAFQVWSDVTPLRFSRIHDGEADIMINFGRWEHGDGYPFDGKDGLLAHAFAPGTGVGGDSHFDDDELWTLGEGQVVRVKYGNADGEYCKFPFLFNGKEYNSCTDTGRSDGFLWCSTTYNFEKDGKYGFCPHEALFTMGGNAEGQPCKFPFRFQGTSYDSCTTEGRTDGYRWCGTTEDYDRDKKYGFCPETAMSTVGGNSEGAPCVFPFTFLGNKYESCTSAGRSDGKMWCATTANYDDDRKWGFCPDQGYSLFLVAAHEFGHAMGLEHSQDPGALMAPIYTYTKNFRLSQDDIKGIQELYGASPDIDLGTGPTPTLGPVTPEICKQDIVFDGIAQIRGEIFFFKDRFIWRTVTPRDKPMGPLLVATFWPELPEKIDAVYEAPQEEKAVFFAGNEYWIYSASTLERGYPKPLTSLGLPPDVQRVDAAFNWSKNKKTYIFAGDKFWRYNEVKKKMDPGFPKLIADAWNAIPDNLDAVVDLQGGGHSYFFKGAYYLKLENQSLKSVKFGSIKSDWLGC

Data set [6] concerns the target T5, Neutrophil collagenase (Homo sapiens, UniProt P22894). Nature of the data set: Inhibition of MMP8 (unknown origin) using Mca-KLPGL-Dnp-AR as substrate preincubated for 30 mins followed by substrate addition measured after 1 hr by fluorescence assay. In outline:
as §4
Target sequence in this assay (P22894 whole entry): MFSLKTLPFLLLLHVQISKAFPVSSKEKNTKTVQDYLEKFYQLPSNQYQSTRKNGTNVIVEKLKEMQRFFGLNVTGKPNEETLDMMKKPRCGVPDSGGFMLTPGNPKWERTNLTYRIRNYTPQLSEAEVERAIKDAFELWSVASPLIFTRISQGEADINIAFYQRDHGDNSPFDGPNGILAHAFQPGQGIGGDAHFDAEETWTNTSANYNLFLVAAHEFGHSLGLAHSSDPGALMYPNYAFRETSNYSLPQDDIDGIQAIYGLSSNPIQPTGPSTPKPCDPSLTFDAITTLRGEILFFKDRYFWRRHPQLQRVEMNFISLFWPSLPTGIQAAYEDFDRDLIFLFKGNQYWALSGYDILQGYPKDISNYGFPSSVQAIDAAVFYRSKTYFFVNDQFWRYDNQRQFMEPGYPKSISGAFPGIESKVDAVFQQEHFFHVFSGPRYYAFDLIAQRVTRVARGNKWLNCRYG

Data set [7] addresses T1, Disintegrin and metalloproteinase domain-containing protein 17. Nature of the data set: Inhibition of ADAM17 in human A549 cells assessed as inhibition of PMA-stimulated heregulin shedding at 40 uM incubated for 1 hr followed by PMA stimulation measured after 1 hr. Format: cell-based. In outline: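 Heregulin shedding in A549 cells, with all compounds tested at 40 μM.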

For data set [8] the target is unchanged. Nature of the data set: Inhibition of ADAM17 in human THP1 cells assessed as inhibition of LPS-stimulated TNFalpha cleavage at 25 uM after 1 hr by AlphaScreen assay relative to control. Format: cell-based. Particulars: THP-1. In outline:
as §1

Data set [9] concerns the target T6, Matrix metalloproteinase-14 (Homo sapiens, UniProt P50281). Nature of the data set: Inhibition of MMP14 (unknown origin) using Mca-KLPGL-Dnp-AR as substrate preincubated for 30 mins followed by substrate addition measured after 1 hr by fluorescence assay. In outline: as §4
Data set [10] has as its system A549. Nature of the data set: Cytotoxicity against human A549 cells assessed as inhibition of cell viability up to 33 uM after 72 hrs by CellTiter-Glo assay. Format: cell-based. As to conditions: a549, 72 h.
For data set [11], the target named is T1, Disintegrin and metalloproteinase domain-containing protein 17. Nature of the data set: Inhibition of ADAM17 (unknown origin) at 100 uM preincubated for 30 mins followed by substrate addition measured every 30 mins for 2 hrs by fluorescence assay relative to control. In outline:
as §2

A short description of data set [12]: Cytotoxicity against CHOK1 cells assessed as inhibition of cell viability up to 33 uM after 72 hrs by CellTiter-Glo assay. Format: cell-based, Cricetulus griseus. Particulars: chinese hamster, cho-k1, 72 h. Background: ATP-based viability assays read luminescence as a measure of living cells.
Data set [13] addresses T5, Neutrophil collagenase. Nature of the data set: Inhibition of MMP8 (unknown origin) using Mca-KLPGL-Dnp-AR as substrate at 100 uM preincubated for 30 mins followed by substrate addition measured after 1 hr by fluorescence assay relative to control. In outline: as §4
Target sequence in this assay (P22894 101-467 limits assumed): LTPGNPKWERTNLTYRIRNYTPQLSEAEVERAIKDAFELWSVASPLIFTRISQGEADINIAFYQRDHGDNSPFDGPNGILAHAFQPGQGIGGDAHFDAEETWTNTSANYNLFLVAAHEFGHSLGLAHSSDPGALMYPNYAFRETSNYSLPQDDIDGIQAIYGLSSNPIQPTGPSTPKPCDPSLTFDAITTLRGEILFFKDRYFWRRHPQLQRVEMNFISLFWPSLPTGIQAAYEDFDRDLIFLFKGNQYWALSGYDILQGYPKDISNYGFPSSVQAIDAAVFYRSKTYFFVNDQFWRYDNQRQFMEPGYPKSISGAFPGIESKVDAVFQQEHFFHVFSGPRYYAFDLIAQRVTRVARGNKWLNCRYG
Data set [14] has as its target T7, Matrix metalloproteinase-9 (Homo sapiens, UniProt P14780). Nature of the data set: Inhibition of MMP9 (unknown origin) using Mca-KLPGL-Dnp-AR as substrate preincubated for 30 mins followed by substrate addition measured after 1 hr by fluorescence assay. In outline: as §4
Data set [15] concerns the target T7, Matrix metalloproteinase-9. Nature of the data set: Inhibition of MMP9 (unknown origin) using Mca-KLPGL-Dnp-AR as substrate at 100 uM preincubated for 30 mins followed by substrate addition measured after 1 hr by fluorescence assay relative to control. In outline:
as §4

The target of data set [16] is T1, Disintegrin and metalloproteinase domain-containing protein 17. Nature of the data set: Inhibition of ADAM17 in human EAhy926 cells assessed as inhibition of neprilysin shedding at 15 uM relative to control. Format: cell-based.
Data set [17] shares this target. Nature of the data set: Inhibition of ADAM17 in human SW480 cells assessed as inhibition of PMA-stimulated wild type PTK7 shedding at 25 to 100 uM after 16 hrs by Western blot analysis. Format: cell-based. In outline: as §3
Data set [18] concerns the target T4, 72 kDa type IV collagenase. Nature of the data set: Inhibition of MMP2 (unknown origin) using Mca-KLPGL-Dnp-AR as substrate at 100 uM preincubated for 30 mins followed by substrate addition measured after 1 hr by fluorescence assay relative to control. In outline:
as §4
Target sequence in this assay (P08253 110-660 limits assumed): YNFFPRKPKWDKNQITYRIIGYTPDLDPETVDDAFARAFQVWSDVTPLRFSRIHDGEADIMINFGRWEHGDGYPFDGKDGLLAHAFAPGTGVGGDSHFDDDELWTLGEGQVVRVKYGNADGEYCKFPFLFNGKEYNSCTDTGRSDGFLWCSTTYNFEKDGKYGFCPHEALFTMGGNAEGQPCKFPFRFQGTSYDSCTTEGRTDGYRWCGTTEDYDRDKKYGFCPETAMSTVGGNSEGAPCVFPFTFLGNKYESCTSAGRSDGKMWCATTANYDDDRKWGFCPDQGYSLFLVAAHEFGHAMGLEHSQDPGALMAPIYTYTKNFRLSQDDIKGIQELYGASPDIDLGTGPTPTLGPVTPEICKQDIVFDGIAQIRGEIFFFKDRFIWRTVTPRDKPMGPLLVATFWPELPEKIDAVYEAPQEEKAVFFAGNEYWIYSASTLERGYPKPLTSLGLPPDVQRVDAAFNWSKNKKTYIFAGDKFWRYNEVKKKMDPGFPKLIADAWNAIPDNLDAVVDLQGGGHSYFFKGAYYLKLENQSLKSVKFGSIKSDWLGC

In data set [19] the target is T1, Disintegrin and metalloproteinase domain-containing protein 17. Nature of the data set: Inhibition of ADAM17 (unknown origin) preincubated for 30 mins followed by substrate addition measured every 30 mins for 2 hrs by fluorescence assay. In outline: as §2
For data set [20] the target is unchanged. Nature of the data set: Inhibition of ADAM17 in human A549 cells assessed as effect on PMA-stimulated TGFalpha shedding up to 100 uM preincubated for 1 hr followed by PMA stimulation measured after 1 hr by ELISA. Format: cell-based. In outline: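 TGFα shedding from PMA-treated A549 cells tested up to 100 μM. Marimastat at 10 μM served as control, with a non-PMA-treated control included; soluble TGFα measured in the supernatant.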

For data set [21], the target named is T2, Disintegrin and metalloproteinase domain-containing protein 10 (Homo sapiens). Nature of the data set: Inhibition of ADAM10 in human A549 cells assessed as inhibition of betacellulin shedding at 40 uM after 1 hr by ELISA. Format: cell-based. In outline:
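A549 cells were tested for betacellulin shedding at 40 μM, with Marimastat at 10 μM as control.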

Data set [22] shares this target. Nature of the data set: Inhibition of ADAM10 in HTSMC assessed as inhibition of PMA-stimulated release of CXCL16 at 10 uM preincubated for 30 mins followed by PMA challenge measured after 4 to 24 hrs by ELISA.
In data set [23] the test system is MDA-MB-231. Nature of the data set: Cytotoxicity against human MDA-MB-231 cells assessed as inhibition of cell viability up to 33 uM after 72 hrs by CellTiter-Glo assay. Format: cell-based. As to conditions: mda-mb-231, 72 h.
The target in data set [24] is T2, Disintegrin and metalloproteinase domain-containing protein 10 (Homo sapiens). Nature of the data set: Inhibition of ADAM10 in HTSMC assessed as inhibition of constitutive release of fractalkine/CX3CL1 at 10 uM preincubated for 30 mins measured after 4 to 24 hrs by ELISA.
Data set [25] addresses T6, Matrix metalloproteinase-14. Nature of the data set: Inhibition of MMP14 (unknown origin) using Mca-KLPGL-Dnp-AR as substrate at 100 uM preincubated for 30 mins followed by substrate addition measured after 1 hr by fluorescence assay relative to control.
The test system of data set [26] is HepG2. Nature of the data set: Cytotoxicity against human HepG2 cells assessed as inhibition of cell viability up to 33 uM after 72 hrs by CellTiter-Glo assay. Format: cell-based. Particulars: hepg2, 72 h.
Data set [27] has as its target T1, Disintegrin and metalloproteinase domain-containing protein 17. Nature of the data set: Inhibition of ADAM17 in HTSMC assessed as inhibition of LPS-stimulated IL-8 shedding at 10 uM preincubated for 30 mins followed by LPS challenge measured after 4 to 24 hrs by ELISA. In outline:
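HTSMCs stimulated with LPS for IL-8 release; compounds at 10 μM. Mean ± SEM, n = 3 from three independent experiments; one-way ANOVA with Dunnett post hoc test.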

Data set [28] concerns the target T2, Disintegrin and metalloproteinase domain-containing protein 10 (Homo sapiens). As to conditions: A549, 10 uM.

T7 sequence (P14780 whole entry): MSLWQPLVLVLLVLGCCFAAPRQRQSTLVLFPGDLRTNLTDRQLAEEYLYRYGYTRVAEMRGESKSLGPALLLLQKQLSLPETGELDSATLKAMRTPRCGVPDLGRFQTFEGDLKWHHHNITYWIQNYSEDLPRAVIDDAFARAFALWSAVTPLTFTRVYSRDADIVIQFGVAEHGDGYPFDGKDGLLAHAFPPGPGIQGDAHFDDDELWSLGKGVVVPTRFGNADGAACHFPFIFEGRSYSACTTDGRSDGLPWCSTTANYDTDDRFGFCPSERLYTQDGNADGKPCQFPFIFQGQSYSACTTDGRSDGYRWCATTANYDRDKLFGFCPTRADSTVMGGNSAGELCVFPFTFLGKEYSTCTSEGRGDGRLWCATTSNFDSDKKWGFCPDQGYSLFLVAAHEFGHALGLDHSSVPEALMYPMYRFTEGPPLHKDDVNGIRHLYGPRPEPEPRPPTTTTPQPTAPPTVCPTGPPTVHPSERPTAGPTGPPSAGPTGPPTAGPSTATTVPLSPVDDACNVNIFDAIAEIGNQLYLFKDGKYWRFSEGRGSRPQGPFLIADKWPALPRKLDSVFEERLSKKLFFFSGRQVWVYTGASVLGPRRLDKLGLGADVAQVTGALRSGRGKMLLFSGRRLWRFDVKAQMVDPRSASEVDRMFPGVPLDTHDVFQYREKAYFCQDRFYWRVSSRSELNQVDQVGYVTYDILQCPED
T1 sequence (P78536 whole entry, the tested form may be a part): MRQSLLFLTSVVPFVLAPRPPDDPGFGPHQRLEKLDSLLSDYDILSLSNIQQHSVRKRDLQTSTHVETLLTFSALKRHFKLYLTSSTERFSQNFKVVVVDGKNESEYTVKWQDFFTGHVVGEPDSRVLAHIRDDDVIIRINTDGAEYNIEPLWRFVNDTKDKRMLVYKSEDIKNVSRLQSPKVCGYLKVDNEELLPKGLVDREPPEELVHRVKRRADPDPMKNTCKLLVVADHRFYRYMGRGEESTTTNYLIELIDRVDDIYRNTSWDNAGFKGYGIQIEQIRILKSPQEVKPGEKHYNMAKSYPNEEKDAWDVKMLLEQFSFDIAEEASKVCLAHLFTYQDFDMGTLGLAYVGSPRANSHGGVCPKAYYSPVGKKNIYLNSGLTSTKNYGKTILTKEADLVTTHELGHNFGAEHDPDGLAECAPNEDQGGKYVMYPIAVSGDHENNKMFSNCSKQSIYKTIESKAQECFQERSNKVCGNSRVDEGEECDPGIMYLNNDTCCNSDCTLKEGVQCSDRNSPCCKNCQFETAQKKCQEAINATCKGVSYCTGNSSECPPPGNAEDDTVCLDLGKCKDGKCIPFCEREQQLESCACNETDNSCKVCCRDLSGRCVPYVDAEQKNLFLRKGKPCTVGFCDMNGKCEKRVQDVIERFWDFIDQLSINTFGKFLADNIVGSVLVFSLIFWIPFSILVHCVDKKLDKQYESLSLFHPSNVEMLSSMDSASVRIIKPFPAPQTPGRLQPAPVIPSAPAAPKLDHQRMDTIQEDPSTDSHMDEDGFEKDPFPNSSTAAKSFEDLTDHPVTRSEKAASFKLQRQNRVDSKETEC

Consider `CCC[C@H]1CNC(=O)C(=O)N1C[C@@H]1CCCN1C[C@@H](CC1CCCCC1)N1C[C@H](Cc2ccccc2)N(CCc2ccccc2)C(=O)C1=O`, for which the IC50 (as a rule, the midpoint of a concentration-inhibition curve) in [1] was 28 µM; in data set [3] it was above 100 µM; in data set [5] it was above 100 µM; in data set [6], above 100 µM; in data set [9] it was above 100 µM; in [14], above 100 µM. Half-maximal inhibition in data set [19] (IC50) was put at 4.3 µM. The inhibition (in general, how much of the control response was suppressed) in [2] turned out to be 0%; in data set [4], 0%; in data set [7] it was 28%; in data set [8], 60%; in data set [11], 100%; in data set [13] it was 0%. Besides, the inhibition in data set [15] turned out to be 0%; in data set [16], 38%; in [17], 0%; in data set [18], 0%; in data set [20], 0%. For the same molecule, the Activity result in [10] and in data set [12] was “Non-toxic” each time.
On to `O=C1NC[C@H](Cc2ccccc2)N(C[C@@H]2CCCN2C[C@H](Cc2ccccc2)N2C[C@H](Cc3ccc(O)cc3)N(CCC34CC5CC(CC(C5)C3)C4)C(=O)C2=O)C1=O`, for which the inhibition in [2] is 0%; in [21], 0%; in data set [22], 0%; in data set [7], 0%; in [8] it was 44%; in data set [24], 0%. Further, the inhibition came to 100% in data set [11]; 0% in data set [25]; 0% in data set [13]; 0% in [15]; 0% in data set [18]; 0% in [20]. In addition, the inhibition in data set [27] stood at 62%. For the same molecule, the IC50 in data set [3] was above 100 µM; in data set [5] it was above 100 µM; in data set [6], above 100 µM; in [9], above 100 µM; in [14] it was above 100 µM; in data set [19], 11 µM. The Activity entry in data set [23], in data set [10], in [12] and in data set [26] was “Non-toxic” throughout.
Turning to `CNC(=O)[C@@H](NC(=O)[C@H](CC(C)C)[C@H](O)C(=O)NO)C(C)(C)C`, the inhibition result in data set [28] was “Active”.
